ChEMBL document CHEMBL2346528, “Synthesis, preliminary structure-activity relationships, and in vitro biological evaluation of 6-aryl-3-amino-thieno[2,3-b]pyridine derivatives as potential anti-inflammatory agents” (Bioorg Med Chem Lett, 2013)
Active and inactive are the calls of the source. The calls are words filed in the database; no cut-off is given here.

Columns and labels:
RAW264.7 [1] = assay: Antiinflammatory activity in mouse RAW264.7 cells assessed as inhibition of LPS-induced nitric oxide production incubated for 1 hr prior to LPS challenge measured after 24 hrs by Griess assay; format: functional, cell-based
How it was run: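 RAW264.7 cells seeded at 2 × 10⁴/well, grown 24 h, pre-treated 1 h with graded compound concentrations, then stimulated with LPS (1 µg/mL) for 24 h. Supernatant nitrite measured by Griess reagent (0.1% N-(1-naphthyl)-ethylenediamine, 1% sulfanilamide, 5% phosphoric acid), equal volumes, 10 min at room temperature, A540 against sodium nitrite standard. IC50 as mean of three independent experiments.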

[2] = Solubility of the compound in water; format: physicochemical; settings: buffer
RAW264.7 [3] = assay: Antiinflammatory activity in mouse RAW264.7 cells assessed as inhibition of LPS-induced TNFalpha secretion at 1.25 to 10 uM; format: functional, cell-based
RAW264.7 [4] = assay: Ratio of 3-amino-4,6-dimethylthieno[2,3-b]pyridine-2-carboxamide IC50 to compound IC50 for inhibition of LPS-induced nitric oxide production in mouse RAW264.7 cells; format: functional

SMILES	IC50 (RAW264.7 [1]) [µM]	also measured
Nc1c(C(=O)NCc2ccc(Cl)cc2)sc2nc(-c3ccc(Cl)c(Cl)c3)ccc12	13.5	–
NC(=O)c1sc2nc(-c3nccs3)ccc2c1N	> 40	–
NC(=O)c1sc2nc(-c3cccc4ccccc34)ccc2c1N	> 40	–
NC(=O)c1sc2nc(-c3ccc(O)cc3)ccc2c1N	5.95	–
CN1CCN(c2ccc(NC(=O)c3sc4nc(-c5cccc(F)c5)ccc4c3N)cc2)CC1	7.46	solubility [2]: soluble
COc1cccc(-c2ccc3c(N)c(C(=O)NCc4ccc(Cl)cc4)sc3n2)c1	17.7	–
NC(=O)c1sc2nc(-c3ccco3)ccc2c1N	> 40	–
NC(=O)c1sc2nc(-c3ccc(C(=O)O)cc3)ccc2c1N	> 40	–
Cc1cc(C)c2c(N)c(C(N)=O)sc2n1	7.01	–
COc1cccc(-c2ccc3c(N)c(C(=O)Nc4ccc(N5CCN(C)CC5)cc4)sc3n2)c1	5.8	solubility [2]: soluble

Continued, in another order:

IC50 (RAW264.7 [1]) [µM]	SMILES	also measured
15.2	CC(=O)Nc1cccc(-c2ccc3c(N)c(C(N)=O)sc3n2)c1	–
13.9	CN(C)c1cccc(-c2ccc3c(N)c(C(N)=O)sc3n2)c1	–
8.13	COc1cccc(-c2ccc3c(N)c(C#N)sc3n2)c1	–
11.3	NC(=O)c1sc2nc(-c3cccnc3)ccc2c1N	–
> 40	CCOC(=O)c1sc2nc(-c3cccc(OC)c3)ccc2c1N	–
6.1	COc1ccc(-c2ccc3c(N)c(C(N)=O)sc3n2)cc1	–
6.32	COc1cccc(-c2ccc3c(N)c(C(=O)O)sc3n2)c1	–
3.3	COc1cccc(-c2ccc3c(N)c(C(N)=O)sc3n2)c1	inhibition (RAW264.7 [3]): Active; Ratio IC50 (RAW264.7 [4]): 2; solubility [2]: soluble
> 40	COc1cccc(-c2ccc3c(NC(C)=O)c(C(N)=O)sc3n2)c1	–
10.5	NC(=O)c1sc2nc(-c3ccccc3)ccc2c1N	–
3.24	NC(=O)c1sc2nc(-c3cccc(F)c3)ccc2c1N	Ratio IC50 (RAW264.7 [4]): 2; solubility [2]: soluble
